FN deposit inh: fibronectin deposition inhibition. AH1F fibroblasts, Alexa488-fibronectin deposition fluorescence, overnight. 350,000 tested, 0.086% active. inhibition, % at 12.6 µM;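 active means mean inhibition across replicates of 30% or more, regardless of how many single replicates reach that level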;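 further: positive control wells lacked labelled fibronectin entirely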
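Measured by – fluorescence 485/525 nm · System – AH1F fibroblast monolayer, labelled fibronectin deposition · Amount – 10000 cells per well · Buffer or medium – serum-reduced DMEM (2% serum) · Doses – single dose, pinned · Also added – fluorescent fibronectin at 24 nM final · Schedule – 1 h cell attachment, overnight exposure to compound and label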
HIV Env fusion: HIV envelope-mediated fusion inhibition; HeLa-JRFL Env/CEM21 cell fusion, luciferase; inhibition, % at 12.3 µM; 360,000 tested, 1.1% active; AID 651610;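 active means mean replicate inhibition score of at least 50 and every replicate individually at or above 50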;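 further: 0% = plate neutral controls and 100% = maraviroc near 300 nM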
ERp5 inh: ERp5 (human) disulfide isomerase inhibition | inhibition, % at 9.99 µM | Q15084 | ERp5 insulin aggregation, absorbance 650 nm, 90 min | 350,000 tested, 0.05% active;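 active means mean replicate inhibition above about 25%, with every replicate also reaching it, limit read from the data, passing the limit was not always enough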
GSIS activator: GLuc luminescence reporter in INS-1E cells, primary screen for activators of glucose-dependent secretion of insulin | INS-1E GLuc reporter insulin secretion, 2-3 h | activation, % at 16.6 µM | 370,000 tested, 0.61% active | AID 743287;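 active means lowest replicate activation of at least 40%, so every replicate reaches that level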;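 further: 0% = median of neutral control wells and 100% = median of IBMX positive control wells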
PDI turbidity: blocks human protein disulfide isomerase activity; 350,000 tested, 0.052% active; P07237; PDI insulin aggregation turbidity, A650, 90 min; inhibition, % at 10 µM;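 active means mean inhibition across replicates of 30% or more, whatever share of single replicates reach that level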
Target sequence (P07237 whole entry, looked up): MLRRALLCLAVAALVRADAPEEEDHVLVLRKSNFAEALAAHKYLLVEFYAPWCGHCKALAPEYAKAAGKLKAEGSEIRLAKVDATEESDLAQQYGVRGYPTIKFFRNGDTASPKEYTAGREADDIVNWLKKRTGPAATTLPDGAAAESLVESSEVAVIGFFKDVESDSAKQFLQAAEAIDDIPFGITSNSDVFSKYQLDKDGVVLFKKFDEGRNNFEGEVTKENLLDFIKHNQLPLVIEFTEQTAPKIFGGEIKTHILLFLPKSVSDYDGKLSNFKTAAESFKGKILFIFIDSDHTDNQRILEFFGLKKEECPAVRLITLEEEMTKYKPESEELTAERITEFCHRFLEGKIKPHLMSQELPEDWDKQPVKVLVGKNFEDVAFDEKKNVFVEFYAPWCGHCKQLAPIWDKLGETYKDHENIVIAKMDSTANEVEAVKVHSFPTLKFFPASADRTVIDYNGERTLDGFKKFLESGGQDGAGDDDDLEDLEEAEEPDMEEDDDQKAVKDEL
* hit, by the source's call; · = not tested or not shown; [ ] = another dose, or the depositor's remark. Only some compounds are listed: those with a hit (about 1.4% of all), similar ones and a draw of the others.

SMILES | FN deposit inh | HIV Env fusion | ERp5 inh | GSIS activator | PDI turbidity
Cn1c(N)c(C(=O)Nc2ccccc2F)sc1=S | 0.7 | -3.6 | 3.3 | -5.2 | 16.2
COc1ccc(CCNS(=O)(=O)c2c(C)nc3scc(C)n3c2=O)cc1OC | 2.5 | -0.4 | 4.1 | 25.7 | -5.5
CCCC(=O)Nc1ccc2c(c1)OC[C@H](C)NC[C@@H](C)[C@@H](OC)CN(C)C2=O | -5.9 | 5.5[16.7 µM] | -1.5 | 11.2 | ·
CN(C)S(=O)(=O)c1cccc(NC(=O)COc2ccccc2C(=O)Nc2ccccc2)c1 | 6.1 | · | -3.8 | -22.1 | 4.4
Nc1nc(Nc2cccc(Cl)c2)nc(NCc2ccco2)c1[N+](=O)[O-] | 4.3 | 76.3* | 2.5 | 15.3 | 3.0
CN1CCCCC(NC(=O)c2ccccc2)C1=O (stereo not given) | -10.6 | 2.8 | 3.9 | 117.3* | ·
O=C(C[C@@H]1C[C@@H]2c3cc(NC(=O)C4CCC4)ccc3O[C@@H]2[C@H](CO)O1)NCc1ccccc1F | -4.8 | -5.9[16.7 µM] | 1.4 | -10.2 | ·
Cc1ccc(C(=O)CSc2nc(C)cc(SCc3nnc(-c4ccccc4)o3)n2)cc1 | 4.9 | 61.7* | · | · | -3.4
O=C(CN1C(=O)c2ccccc2S1(=O)=O)c1ccccc1F | 3.8 | 32.7 | 0.8 | 4.0 | -1.2
O=C(c1ccccc1)N1CCC(c2nc(-c3ccc(S(=O)(=O)NCC4CCCO4)cc3)no2)CC1 (stereo not given) | 8.0 | 87.0* | · | -26.4 | -2.7
C[C@@H](O)C#Cc1ccc([C@@H]2[C@@H](CO)N3CCCCN(C(=O)c4ccc5c(c4)OCO5)C[C@H]23)cc1 | -9.8 | · | -2.6 | -0.6 | ·
COc1ccccc1NC(=O)N[C@H]1C=C[C@@H](CC(=O)N[C@H](C)c2ccccc2)O[C@H]1CO | -1.3 | 94.4*[16.7 µM] | -2.5 | -6.4 | ·
C[C@@H]1CN([C@@H](C)CO)C(=O)c2cc(-c3ccc(C#N)cc3)cnc2O[C@@H]1CN(C)CC1CCOCC1 | · | 8.9[16.7 µM] | -2.6 | 9.0 | ·
C[C@@H]1CN([C@@H](C)CO)C(=O)c2cccc(NS(=O)(=O)c3ccc(F)cc3)c2O[C@H]1CN(C)Cc1ccc(C(F)(F)F)cc1 | · | -13.0[16.7 µM] | -2.0 | -13.3 | ·
CC[C@]12c3[nH]c4ccc(OC)cc4c3CCN1C(=O)C(CC(=O)NCC13CC4CC(CC(C4)C1)C3)C[C@@H]2C(=O)N1CCN(C(=O)C2CC2)CC1 (stereo not given in full) | 0.3 | 69.9* | -5.7 | · | 3.0
Cc1ccc(S(=O)(=O)N(C)C[C@@H]2Oc3cc(C#CC4CCCC4)ccc3S(=O)(=O)N([C@H](C)CO)C[C@H]2C)cc1 | 7.4 | 58.4*[16.7 µM] | -10.0 | -6.1 | ·
COc1ccccc1OCCn1ccnc1 | 4.0 | -8.0 | 4.2 | 8.5 | -1.5
COc1ccc(S(=O)(=O)N2CCc3ccccc3C2)cc1C(=O)O | 1.9 | 8.1 | -0.1 | 16.3 | -3.9
O=S(=O)(Nc1ccc(C(O)(C(F)(F)F)C(F)(F)F)cc1)c1ccc(Cl)c2nonc12 | · | · | · | · | 33.7*
C=CCn1c(SCC(=O)c2cccs2)nc2sc(C)c(C)c2c1=O | -5.2 | 23.9 | · | · | 5.9
Cc1ccc2sc(N3CCN(C(=O)c4ccc([N+](=O)[O-])o4)CC3)nc2c1C | -4.6 | -20.2 | -11.4 | 87.4* | -0.8
C[C@@H]1CN([C@@H](C)CO)C(=O)c2cc(NC(=O)NC3CCCCC3)ccc2O[C@@H](C)CCCCO[C@@H]1CN(C)C(=O)CCCN(C)C | · | -4.4[16.7 µM] | -0.1 | 2.7 | ·
O=C(NC1CCCCC1)C(c1ccccc1F)n1c(=O)c(-c2ccco2)nc2ccccc21 (stereo not given) | -12.8 | 59.4* | 4.6 | -15.4 | ·
O=C(O)C[C@@H]1C=C[C@@H](NC(=O)Nc2ccccc2)[C@H](CO)O1 | 7.7 | 58.5*[16.7 µM] | 2.8 | 16.6 | ·
C[C@H]1CN([C@@H](C)CO)C(=O)c2cccc(NC(=O)C3CCCCC3)c2O[C@H]1CN(C)S(C)(=O)=O | -12.2 | 61.6*[16.7 µM] | -2.5 | 1.7 | ·
SMILES | FN deposit inh | HIV Env fusion | ERp5 inh | GSIS activator | PDI turbidity
CN=c1scc(-c2cccs2)n1/N=C/c1ccccc1O | · | 56.7* | -2.2 | -0.7 | 2.1
CCOCCCn1c(SCC(=O)NC2CCCCC2)nc2ccccc2c1=O | -6.7 | -10.1 | -6.5 | 43.0* | -2.5
COc1ccc(S(=O)(=O)N(C)C[C@@H]2Oc3ccc(NC(=O)Nc4ccc5c(c4)OCO5)cc3C(=O)N([C@@H](C)CO)C[C@@H]2C)cc1 | -4.8 | 32.2[16.7 µM] | · | -8.8 | ·
COc1ccc(N(C(=O)c2ccco2)C(C(=O)NC2CCCC2)c2ccc(OC)c(OC)c2)cc1 (stereo not given) | 1.9 | 55.2* | 4.1 | -0.7 | 11.5
C[C@H](CO)N1C[C@H](C)[C@@H](CN(C)C(=O)Cc2ccccc2)Oc2ncc(C#CCN(C)C)cc2C1=O | · | -6.8[16.7 µM] | 0.8 | 24.4 | ·
COc1ccc(S(=O)(=O)Nc2ccc3c(c2)CC(=O)N([C@@H](C)CO)C[C@H](C)[C@H](CN(C)S(=O)(=O)c2cccs2)O3)cc1 | -1.4 | 80.0*[16.7 µM] | -1.5 | 0.1 | ·
CC(C)c1ccc(/C=C2\SC(=S)N(CCC(=O)N3CCCCC3CCO)C2=O)cc1 (stereo not given) | -3.2 | 56.1* | -2.3 | -1.0 | -0.8
COCC#Cc1cnc2c(c1)C(=O)N([C@@H](C)CO)C[C@H](C)[C@@H](CN(C)C(=O)CCN1CCCCC1)O2 | · | -9.2[16.7 µM] | -3.8 | 12.0 | ·
Cc1cc(Oc2ccc(C#N)cc2)nc(NCc2ccccc2)n1 | 4.6 | 60.6* | · | · | -7.1
O=C(Nc1nnc(-c2ccc(F)cc2)s1)Nc1ccccc1F | 13.2 | -19.6 | -1.5 | 13.7 | 2.0
Cc1ccc(S(=O)(=O)N(C)C[C@H]2Oc3ccc(NS(C)(=O)=O)cc3C(=O)N([C@H](C)CO)C[C@H]2C)cc1 | -25.9 | 12.7[16.7 µM] | 9.0 | 22.2 | ·
Cc1ccnc(NC(=O)CNC(=O)c2ccco2)c1 | 3.5 | · | -0.4 | 45.2* | 6.5
CCOc1cc(N2CCOCC2)c(OCC)cc1NC(=O)COC(=O)c1cc2ccccc2cc1O | -0.5 | 1.1 | · | 141.5* | -3.5
C[C@@H]1CN([C@@H](C)CO)S(=O)(=O)c2ccc(C#CC(C)(C)O)cc2O[C@H]1CN(C)Cc1ccc(F)cc1 | 0.1 | · | 0.3 | -5.0 | ·
C[C@H]1CN([C@@H](C)CO)C(=O)c2c(c3ccccc3n2C)-c2ccccc2CO[C@H]1CN(C)S(=O)(=O)c1ccccc1C#N | 5.8 | 21.3[16.7 µM] | 1.4 | 0.9 | ·

Screening data: PubChem BioAssay, Broad Institute
